Measured values from ChEMBL document CHEMBL1135789, “Novel structures derived from 2-[[(2-pyridyl)methyl]thio]-1H-benzimidazole as anti-Helicobacter pylori agents, Part 2” (J Med Chem, 2002).
≈ marks a conversion by molar mass, not a printed value.

Legend:
Helicobacter pylori [1] = assay: Minimum inhibitory concentration against Helicobacter pylori (Helicobacter pylori) ARHp strain 80; format: functional
In short: (§1)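 Broth microdilution with two-fold serial dilutions in Brucella broth plus 5% (v/v) heat-inactivated FCS. Strains were pre-grown microaerophilically (5% O2, 10% CO2, 85% N2) on blood agar at 37 °C and passaged twice. The inoculum was a final 10^7 cells/mL.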

Helicobacter pylori [2] = assay: Minimum inhibitory concentration against Helicobacter pylori (Helicobacter pylori) ARHp strain 115; format: functional; in short: as §1
Helicobacter pylori [3] = assay: Minimum inhibitory concentration against Helicobacter pylori (Helicobacter pylori) ARHp strain 81; format: functional; in short: as §1
Mus musculus [4] = assay: AUC (area under curve) after oral dosing by gavage needle at 30 mg/kg in C57BL/6NTac female mice; Not checked; format: ADME, organism-based, Plasma; design: dose 30 mg/kg, route oral; details: in vivo
In short: (§2)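 Single oral gavage dose of 30 mg/kg in 85:15 0.5% aqueous hydroxypropylmethylcellulose:PEG-400, given to female C57BL/6NTac mice (6 weeks, 20 g). Plasma was diluted with MeCN to remove proteins, and the parent compound was quantified by LC-MS in single ion recording mode against calibration curves (LLOQ 10-50 ng/mL).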

Helicobacter pylori [5] = assay: Minimum inhibitory concentration against Helicobacter pylori (Helicobacter pylori) ARHp strain 206; format: functional; in short: as §1
Mus musculus [6] = assay: Maximum plasma concentration (Cmax) after oral dosing by gavage needle at 30 mg/kg in C57BL/6NTac female mice; Not checked; format: ADME, organism-based; design: dose 30 mg/kg, route oral; details: in vivo; in short: as §2
Helicobacter pylori [7] = assay: Minimum bacterial concentration (MBC) at which maximum growth inhibition against Helicobacter pylori has occurred; format: functional
In short: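 Strain ARHp206. Aliquots from microdilution wells showing no growth were plated on trypticase soy agar with 5% sheep blood. The MBC was judged by visual inspection as the concentration giving maximum growth inhibition.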

Mus musculus [8] = assay: AUC (area under curve) after oral dosing by gavage needle at 30 mg/kg in C57BL/6NTac female mice; format: ADME, organism-based, Plasma; design: dose 30 mg/kg, route oral; details: in vivo; in short: as §2
[9] = Maximum plasma concentration (Cmax) after oral dosing by gavage needle at 30 mg/kg in C57BL/6NTac female mice; format: ADME, organism-based; design: dose 30 mg/kg, route oral; details: mouse; in short: as §2
Mus musculus [10] = assay: Maximum plasma concentration (Cmax) after oral dosing by gavage needle at 30 mg/kg in C57BL/6NTac female mice; Not detected; format: ADME, organism-based; design: dose 30 mg/kg, route oral; details: in vivo; in short: as §2
Mus musculus [11] = assay: AUC (area under curve) after oral dosing by gavage needle at 30 mg/kg in C57BL/6NTac female mice; Not detected; format: ADME, organism-based, Plasma; design: dose 30 mg/kg, route oral; details: in vivo; in short: as §2

Structure (SMILES)	MIC (Helicobacter pylori [1])	MIC (Helicobacter pylori [2])	MIC (Helicobacter pylori [3])	AUC (Mus musculus [4])	MIC (Helicobacter pylori [5])	Cmax (Mus musculus [6])	MBC (Helicobacter pylori [7])	AUC (Mus musculus [8])	Cmax [9]	Cmax (Mus musculus [10])	AUC (Mus musculus [11])
Cc1c(CSc2nc3ccccc3[nH]2)cccc1SCCNS(=O)(=O)c1cccc2cccnc12	4 µg/mL (≈ 7.68 µM)	4 µg/mL (≈ 7.68 µM)	8 µg/mL (≈ 15.4 µM)	Not checked	8 µg/mL (≈ 15.4 µM)	Not checked	> 8 µg/mL	–	–	–	–
Cc1c(CSc2nc3ccccc3[nH]2)cccc1SCCNC(=O)Nc1ccccc1	0.5 µg/mL (≈ 1.11 µM)	0.5 µg/mL (≈ 1.11 µM)	0.5 µg/mL (≈ 1.11 µM)	–	0.5 µg/mL (≈ 1.11 µM)	–	8 µg/mL (≈ 17.8 µM)	283 ng·h/mL	140 ng/mL	–	–
Cc1c(CSc2nc3ccccc3[nH]2)cccc1SCCO	1 µg/mL (≈ 3.03 µM)	1 µg/mL (≈ 3.03 µM)	1 µg/mL (≈ 3.03 µM)	Not checked	1 µg/mL (≈ 3.03 µM)	Not checked	> 8 µg/mL	–	–	–	–
COc1cccc(NC(=O)OCCSc2cccc(CSc3nc4ccccc4[nH]3)c2C)c1	0.25 µg/mL (≈ 0.521 µM)	0.25 µg/mL (≈ 0.521 µM)	0.5 µg/mL (≈ 1.04 µM)	–	0.5 µg/mL (≈ 1.04 µM)	–	8 µg/mL (≈ 16.7 µM)	1630 ng·h/mL	797 ng/mL	–	–
Cc1c(CSc2nc3ccccc3[nH]2)cccc1SCC(=O)NCc1cccs1	0.5 µg/mL (≈ 1.14 µM)	0.5 µg/mL (≈ 1.14 µM)	1 µg/mL (≈ 2.27 µM)	–	1 µg/mL (≈ 2.27 µM)	–	8 µg/mL (≈ 18.2 µM)	–	–	Not detected	Not detected
Cc1c(CSc2nccs2)cccc1SCCOC(=O)Nc1ccccc1	0.5 µg/mL (≈ 1.2 µM)	0.5 µg/mL (≈ 1.2 µM)	0.5 µg/mL (≈ 1.2 µM)	–	0.5 µg/mL (≈ 1.2 µM)	–	8 µg/mL (≈ 19.2 µM)	99 ng·h/mL	74 ng/mL	–	–
Cc1c(CSc2ccncc2)cccc1SCCOC(=O)Nc1ccccc1	0.25 µg/mL (≈ 0.609 µM)	0.25 µg/mL (≈ 0.609 µM)	0.5 µg/mL (≈ 1.22 µM)	Not checked	0.5 µg/mL (≈ 1.22 µM)	Not checked	8 µg/mL (≈ 19.5 µM)	–	–	–	–
Cc1c(CSc2nc3ccccc3[nH]2)cccc1SCC(=O)N1CCCCC1	0.25 µg/mL (≈ 0.607 µM)	0.25 µg/mL (≈ 0.607 µM)	0.5 µg/mL (≈ 1.21 µM)	–	0.5 µg/mL (≈ 1.21 µM)	–	> 8 µg/mL	135 ng·h/mL	57 ng/mL	–	–
Cc1c(CSc2nc3ccccc3[nH]2)cccc1SCCN	4 µg/mL (≈ 12.1 µM)	4 µg/mL (≈ 12.1 µM)	8 µg/mL (≈ 24.3 µM)	Not checked	8 µg/mL (≈ 24.3 µM)	Not checked	> 8 µg/mL	–	–	–	–
Cc1c(CSc2nc3ccccc3[nH]2)cccc1SCC(=O)O	> 16 µg/mL	> 16 µg/mL	> 16 µg/mL	Not checked	> 16 µg/mL	Not checked	> 8 µg/mL	–	–	–	–
Cc1c(CSc2nc3ccccc3[nH]2)cccc1SCC(=O)NCc1ccccc1	1 µg/mL (≈ 2.31 µM)	1 µg/mL (≈ 2.31 µM)	1 µg/mL (≈ 2.31 µM)	–	1 µg/mL (≈ 2.31 µM)	–	1 µg/mL (≈ 2.31 µM)	–	–	Not detected	Not detected
Cc1c(CSc2nc3ccccc3[nH]2)cccc1SCCOC(=O)Nc1ccc(F)c(F)c1	0.25 µg/mL (≈ 0.515 µM)	0.25 µg/mL (≈ 0.515 µM)	0.5 µg/mL (≈ 1.03 µM)	–	0.5 µg/mL (≈ 1.03 µM)	–	8 µg/mL (≈ 16.5 µM)	1130 ng·h/mL	398 ng/mL	–	–
Cc1c(CSc2nc3ccccc3[nH]2)cccc1SCCOC(=O)Nc1ccccc1	0.5 µg/mL (≈ 1.11 µM)	0.5 µg/mL (≈ 1.11 µM)	0.5 µg/mL (≈ 1.11 µM)	–	0.5 µg/mL (≈ 1.11 µM)	–	1 µg/mL (≈ 2.22 µM)	2070 ng·h/mL	906 ng/mL	–	–
Cc1c(CSc2nc3ccccc3[nH]2)cccc1SCCNC(=O)c1cnccn1	0.25 µg/mL (≈ 0.574 µM)	0.25 µg/mL (≈ 0.574 µM)	0.5 µg/mL (≈ 1.15 µM)	–	0.5 µg/mL (≈ 1.15 µM)	–	> 8 µg/mL	271 ng·h/mL	471 ng/mL	–	–
Cc1c(CSc2nc3ccccc3[nH]2)cccc1SCCOC(=O)Nc1ccc(N(C)C)cc1	0.5 µg/mL (≈ 1.01 µM)	0.5 µg/mL (≈ 1.01 µM)	1 µg/mL (≈ 2.03 µM)	–	1 µg/mL (≈ 2.03 µM)	–	> 8 µg/mL	299 ng·h/mL	331 ng/mL	–	–
CC1(C)S[C@@H]2[C@H](NC(=O)[C@H](N)c3ccc(O)cc3)C(=O)N2[C@H]1C(=O)O [AMOXICILLIN]	0.06 µg/mL (≈ 0.164 µM)	0.06 µg/mL (≈ 0.164 µM)	0.06 µg/mL (≈ 0.164 µM)	Not checked	0.12 µg/mL (≈ 0.328 µM)	Not checked	–	–	–	–	–
CC[C@H]1OC(=O)[C@H](C)[C@@H](O[C@H]2C[C@@](C)(OC)[C@@H](O)[C@H](C)O2)[C@H](C)[C@@H](O[C@@H]2O[C@H](C)C[C@H](N(C)C)[C@H]2O)[C@](C)(OC)C[C@@H](C)C(=O)[C@H](C)[C@@H](O)[C@]1(C)O [CLARITHROMYCIN]	< 0.06 µg/mL	< 0.06 µg/mL	< 0.06 µg/mL	–	< 0.06 µg/mL	–	–	1770 ng·h/mL	1000 ng/mL	–	–
Cc1ncc([N+](=O)[O-])n1CCO [METRONIDAZOLE]	8 µg/mL (≈ 46.7 µM)	1 µg/mL (≈ 5.84 µM)	1 µg/mL (≈ 5.84 µM)	Not checked	1 µg/mL (≈ 5.84 µM)	Not checked	–	–	–	–	–
CN(C)[C@@H]1C(O)=C(C(N)=O)C(=O)[C@@]2(O)C(O)=C3C(=O)c4c(O)cccc4[C@@](C)(O)[C@H]3C[C@@H]12 [TETRACYCLINE]	1 µg/mL (≈ 2.25 µM)	1 µg/mL (≈ 2.25 µM)	1 µg/mL (≈ 2.25 µM)	–	1 µg/mL (≈ 2.25 µM)	–	–	–	–	–	–
